Source: ChEMBL document CHEMBL3407400, “Design, synthesis and biological evaluations of chirally pure 1,2,3,4-tertrahydroisoquinoline analogs as anti-cancer agents” (Eur J Med Chem, 2015)
The source made the active and inactive calls. The calls are words filed in the database; no cut-off is given here.

Test system: DU-145
Assay: Disruption of microtubule network in human DU145 cells at 50 uM after 48 hrs by immunohistochemistry analysis
Format: cell-based
Details: not given

| Structure (SMILES) | Activity |
| --- | --- |
| COC(=O)Nc1nc2cc(C(=O)c3cccs3)ccc2[nH]1 [NOCODAZOLE] | Active |

Test system: DU-145
Assay: Cell cycle arrest in human DU145 cells assessed as G2/M phase at 1 uM after 48 hrs by propidium iodide based flow cytometry (reference value: 6.75 %)
Format: functional
Details: not given

| Structure (SMILES) | Activity [%] |
| --- | --- |
| COc1cc([C@@H]2c3cc4c(cc3[C@@H](O[C@@H]3O[C@@H]5CO[C@@H](C)O[C@H]5[C@H](O)[C@H]3O)[C@H]3COC(=O)[C@H]23)OCO4)cc(OC)c1O [ETOPOSIDE] | 38.75 |
| COC(=O)Nc1nc2cc(C(=O)c3cccs3)ccc2[nH]1 [NOCODAZOLE] | 43.4 |

Test system: A549
Assay: Anticancer activity against human A549 cells after 48 hrs by MTT assay
Format: functional, cell-based
Details: A549, 48 h
Procedure, shortened: (§1)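 Cell lines held in DMEM or MEM with 10% FBS and antibiotic-antimycotic at 37 °C, 5% CO2. Cells seeded at 1 × 10⁴ per well in DMEM with 10% FBS and left 24 h. Compounds diluted in medium and added alongside vehicle control for 48 h. MTT (5 mg/mL) added for 4 h, formazan dissolved in DMSO, absorbance read at 570 nm.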

| Structure (SMILES) | IC50 [nM] |
| --- | --- |
| COc1cc([C@@H]2c3cc4c(cc3[C@@H](O[C@@H]3O[C@@H]5CO[C@@H](C)O[C@H]5[C@H](O)[C@H]3O)[C@H]3COC(=O)[C@H]23)OCO4)cc(OC)c1O [ETOPOSIDE] | 3010 |

Test system: MCF7
Assay: Anticancer activity against human MCF7 cells after 48 hrs by MTT assay
Format: functional, cell-based
Details: MCF7, 48 h
Procedure, shortened: as §1

| Structure (SMILES) | IC50 [nM] |
| --- | --- |
| COc1cc([C@@H]2c3cc4c(cc3[C@@H](O[C@@H]3O[C@@H]5CO[C@@H](C)O[C@H]5[C@H](O)[C@H]3O)[C@H]3COC(=O)[C@H]23)OCO4)cc(OC)c1O [ETOPOSIDE] | 2690 |

Test system: DU-145
Assay: Cell cycle arrest in human DU145 cells assessed as S phase at 1 uM after 48 hrs by propidium iodide based flow cytometry (reference value: 1.65 %)
Format: functional
Details: not given

| Structure (SMILES) | Activity [%] |
| --- | --- |
| COc1cc([C@@H]2c3cc4c(cc3[C@@H](O[C@@H]3O[C@@H]5CO[C@@H](C)O[C@H]5[C@H](O)[C@H]3O)[C@H]3COC(=O)[C@H]23)OCO4)cc(OC)c1O [ETOPOSIDE] | 1.45 |
| COC(=O)Nc1nc2cc(C(=O)c3cccs3)ccc2[nH]1 [NOCODAZOLE] | 0.86 |

Test system: DU-145
Assay: Cell cycle arrest in human DU145 cells assessed as subG1 phase at 1 uM after 48 hrs by propidium iodide based flow cytometry (reference value: 9.36 %)
Format: functional
Details: not given

| Structure (SMILES) | Activity [%] |
| --- | --- |
| COc1cc([C@@H]2c3cc4c(cc3[C@@H](O[C@@H]3O[C@@H]5CO[C@@H](C)O[C@H]5[C@H](O)[C@H]3O)[C@H]3COC(=O)[C@H]23)OCO4)cc(OC)c1O [ETOPOSIDE] | 7.13 |
| COC(=O)Nc1nc2cc(C(=O)c3cccs3)ccc2[nH]1 [NOCODAZOLE] | 4.52 |

Test system: DU-145
Assay: Cell cycle arrest in human DU145 cells assessed as G0/G1 phase at 1 uM after 48 hrs by propidium iodide based flow cytometry (reference value: 79.15 %)
Format: functional
Details: not given

| Structure (SMILES) | Activity [%] |
| --- | --- |
| COc1cc([C@@H]2c3cc4c(cc3[C@@H](O[C@@H]3O[C@@H]5CO[C@@H](C)O[C@H]5[C@H](O)[C@H]3O)[C@H]3COC(=O)[C@H]23)OCO4)cc(OC)c1O [ETOPOSIDE] | 48.84 |
| COC(=O)Nc1nc2cc(C(=O)c3cccs3)ccc2[nH]1 [NOCODAZOLE] | 48.19 |

Test system: HeLa
Assay: Anticancer activity against human HeLa cells after 48 hrs by MTT assay
Format: functional, cell-based
Details: not given
Procedure, shortened: as §1

| Structure (SMILES) | IC50 [nM] |
| --- | --- |
| COc1cc([C@@H]2c3cc4c(cc3[C@@H](O[C@@H]3O[C@@H]5CO[C@@H](C)O[C@H]5[C@H](O)[C@H]3O)[C@H]3COC(=O)[C@H]23)OCO4)cc(OC)c1O [ETOPOSIDE] | 3230 |

Test system: HepG2
Assay: Anticancer activity against human HepG2 cells after 48 hrs by MTT assay
Format: functional, cell-based
Details: HepG2, 48 h
Procedure, shortened: as §1

| Structure (SMILES) | IC50 [nM] |
| --- | --- |
| COc1cc([C@@H]2c3cc4c(cc3[C@@H](O[C@@H]3O[C@@H]5CO[C@@H](C)O[C@H]5[C@H](O)[C@H]3O)[C@H]3COC(=O)[C@H]23)OCO4)cc(OC)c1O [ETOPOSIDE] | 2450 |

Test system: DU-145
Assay: Anticancer activity against human DU145 cells after 48 hrs by MTT assay
Format: functional, cell-based
Details: DU-145, 48 h
Procedure, shortened: as §1

| Structure (SMILES) | IC50 [nM] |
| --- | --- |
| COc1cc([C@@H]2c3cc4c(cc3[C@@H](O[C@@H]3O[C@@H]5CO[C@@H](C)O[C@H]5[C@H](O)[C@H]3O)[C@H]3COC(=O)[C@H]23)OCO4)cc(OC)c1O [ETOPOSIDE] | 1980 |
